Here are results for 18 molecules from ChEMBL document CHEMBL1144711, “Polyaminohydroxamic acids and polyaminobenzamides as isoform selective histone deacetylase inhibitors” (J Med Chem, 2008).

The test system of assay [1] is HCT-116. The assay is described as follows: Increase in acetylated histone H3 level in human HCT116 cells at 10 uM after 24 hrs relative to control. The class given is functional. Summed up:
(§1)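 HCT116 cells adhered overnight, then exposed to 10 μM compound for 24 h. Cells lysed in HEPES pH 7.9/NaCl/Triton buffer with protease inhibitors at 4 °C. 30 μg total protein per lane run on 10% Bis-Tris gels and blotted with antibodies to AcH3, AcH4, p21waf1 or acetylated α-tubulin, with α-actin also probed. Infrared fluorescent secondaries used for quantification; single determinations reported as fold increase.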

Assay [2] deals with HCT-116. The assay can be described thus: Increase in p21waf1 re-expression in human HCT116 cells at 10 uM after 24 hrs relative to control. The class given is functional. Summed up: as §1
The subject of assay [3] is HCT-116. The assay is described as follows: Increase in acetylated alpha tubulin level in human HCT116 cells at 10 uM after 24 hrs relative to control. Format: functional. In a few lines:
as §1

The target of assay [4] is T1, Histone deacetylase (Homo sapiens) (UniProt Q13547+O15379+Q9UBN7+Q92769+Q9UQL6+Q8WUI4+Q9BY41+Q96DB2+P56524+Q9UKV0+Q969S8). The settings on record: HeLa, at 1 µM.
Assay [5] deals with HCT-116. The assay can be described thus: Cytotoxicity against human HCT116 cells assessed as cell viability after 96 hrs by MTS reduction assay in presence of diamine oxidase inhibitor aminoguanidine. Format: functional, cell-based. The settings on record: HCT-116, 96 h. Summed up: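 HCT116 cells in McCoy's 5A with 10% fetal calf serum, 37 °C, 5% CO2; 3000 cells/well seeded in triplicate and attached overnight. Medium replaced with fresh medium containing a range of compound concentrations for 96 h. CellTiter 96 One Solution MTS added for 1.5 h at 37 °C, absorbance read at 490 nm. Two separate experiments averaged to give IC50.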

For assay [6], the target named is T1, Histone deacetylase (Homo sapiens). The assay is described as follows: Inhibition of human HDAC at 1 uM.
In assay [7] the test system is HCT-116. The assay can be described thus: Increase in acetylated histone H4 level in human HCT116 cells at 10 uM after 24 hrs relative to control. The class given is functional. Summed up: as §1
The test system of assay [8] is HCT-116. The assay is described as follows: Cytotoxicity against human HCT116 cells assessed as cell viability after 96 hrs by MTS reduction assay. Format: functional, cell-based. To be noted: HCT-116, 96 h. (Tetrazolium dyes change colour on reduction, which living cells bring about.)
Assay [9] concerns the target T1, Histone deacetylase (Homo sapiens). The assay is described as follows: Inhibition of human HDAC in HeLa cells at 5 uM. The class given is cell-based.
Assay [10] concerns the target Histone deacetylase 3 (Homo sapiens) (UniProt O15379). The assay can be described thus: Inhibition of human recombinant HDAC3. The settings on record: concentration not given here.
In assay [11] the target is T2, Protein deacetylase HDAC6 (Homo sapiens) (UniProt Q9UBN7).
T2 sequence (whole entry): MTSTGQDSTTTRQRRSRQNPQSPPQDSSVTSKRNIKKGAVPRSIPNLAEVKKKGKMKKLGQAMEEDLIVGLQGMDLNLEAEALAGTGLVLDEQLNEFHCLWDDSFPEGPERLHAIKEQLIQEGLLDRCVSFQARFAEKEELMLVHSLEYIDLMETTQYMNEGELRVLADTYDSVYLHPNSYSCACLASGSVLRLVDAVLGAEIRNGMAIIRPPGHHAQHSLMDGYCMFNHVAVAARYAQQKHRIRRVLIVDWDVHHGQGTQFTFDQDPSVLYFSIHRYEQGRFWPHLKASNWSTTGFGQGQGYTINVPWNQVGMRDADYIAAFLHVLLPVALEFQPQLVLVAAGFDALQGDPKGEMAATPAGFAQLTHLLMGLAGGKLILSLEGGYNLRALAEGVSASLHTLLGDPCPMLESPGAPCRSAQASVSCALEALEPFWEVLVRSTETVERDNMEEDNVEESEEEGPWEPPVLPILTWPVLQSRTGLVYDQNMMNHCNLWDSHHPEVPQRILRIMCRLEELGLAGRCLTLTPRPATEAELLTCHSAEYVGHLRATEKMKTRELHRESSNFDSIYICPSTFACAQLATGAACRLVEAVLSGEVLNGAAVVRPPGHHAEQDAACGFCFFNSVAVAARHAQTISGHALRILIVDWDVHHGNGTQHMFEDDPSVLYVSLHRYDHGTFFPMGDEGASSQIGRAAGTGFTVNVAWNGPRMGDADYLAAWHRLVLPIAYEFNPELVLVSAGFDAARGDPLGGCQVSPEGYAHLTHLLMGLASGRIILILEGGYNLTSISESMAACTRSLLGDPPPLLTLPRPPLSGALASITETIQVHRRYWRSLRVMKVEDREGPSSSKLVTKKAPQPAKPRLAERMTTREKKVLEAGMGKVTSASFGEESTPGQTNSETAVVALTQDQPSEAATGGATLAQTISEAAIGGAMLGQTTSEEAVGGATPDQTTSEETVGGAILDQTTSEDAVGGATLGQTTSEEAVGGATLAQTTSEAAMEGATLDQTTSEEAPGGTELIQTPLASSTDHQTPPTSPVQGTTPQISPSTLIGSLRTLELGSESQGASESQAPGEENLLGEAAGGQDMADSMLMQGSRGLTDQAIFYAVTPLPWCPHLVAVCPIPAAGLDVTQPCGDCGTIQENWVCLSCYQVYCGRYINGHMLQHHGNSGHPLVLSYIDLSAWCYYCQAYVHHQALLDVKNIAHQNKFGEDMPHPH
The assay can be described thus: Inhibition of human recombinant HDAC6. The settings on record: concentration not given here.

A short description of assay [12]: Inhibition of [14C]spermidine uptake at human polyamine transporter in ML1 cells. Format: cell-based. Summed up: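 Competition for 14C-spermidine uptake in ML-1 acute myelogenous leukemia cells. Concentration-dependent spermidine uptake measured in the presence of 0.0, 10.0, 25.0 and 50.0 μM test compound.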

SMILES strings stand for the structures. A value given as a limit tells only on which side of the number the result lay.

Sequence of Histone deacetylase 3 (Homo sapiens) (O15379 whole entry): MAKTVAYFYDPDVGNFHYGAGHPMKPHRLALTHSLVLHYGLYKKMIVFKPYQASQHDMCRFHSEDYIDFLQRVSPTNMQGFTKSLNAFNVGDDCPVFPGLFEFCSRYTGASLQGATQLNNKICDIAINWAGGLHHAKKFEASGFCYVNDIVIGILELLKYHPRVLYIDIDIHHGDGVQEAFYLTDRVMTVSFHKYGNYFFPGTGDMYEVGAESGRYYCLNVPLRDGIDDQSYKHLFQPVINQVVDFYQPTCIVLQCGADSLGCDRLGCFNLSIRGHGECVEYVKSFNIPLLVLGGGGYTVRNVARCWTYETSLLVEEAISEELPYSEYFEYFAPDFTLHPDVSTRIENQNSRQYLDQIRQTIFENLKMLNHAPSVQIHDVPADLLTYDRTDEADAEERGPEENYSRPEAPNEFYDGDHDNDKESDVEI

With `CN(C)c1ccc(CN(CCCNCCCCN)C(=O)CCCCCCC(=O)NO)cc1`, the Fold change in assay [1] was 0; in assay [2], 0.49; in assay [3] it was 6.07; in [7] it was 1.95. Further, the inhibition in assay [4] and in assay [6] was 58.6% each time. In addition, the IC50 in [5] was greater than 100 µM; in [8] it was 38.6 µM.

Molecule `O=C(CCCCCCC(=O)NCCCNCCCNCCCNCCC(c1ccccc1)c1ccccc1)NO` showed an inhibition in assay [4] of 55.2%. Besides, the IC50 in [8] was greater than 100 µM.

`CC(C)(C)c1ccc(CNCCCCNCCCNC(=O)CCCCCCC(=O)NCc2ccc(C(=O)Nc3ccccc3N)cc2)cc1`: the Fold change in [1] is on record as 1.19; in assay [2], 2.55; in assay [3], 2.27; in [7], 1.12. The inhibition in assay [9] came out at 51.2%; in [10] it was 1.3%; in assay [4], 30.8%; in [11] it was 11.7%. Moreover, in assay [8], the IC50 was greater than 100 µM.

With `O=C(CCCCCC(=O)NCCCNCCCCNCCC(c1ccccc1)c1ccccc1)NO`, in [4], the inhibition is 46.3%. Besides, the IC50 in [8] was greater than 100 µM.

In turn, `Nc1ccccc1NC(=O)c1ccc(CNC(=O)CCCCCCC(=O)NCCCNCCCCNCCC(c2ccccc2)c2ccccc2)cc1` had an inhibition in [9] of 66.7%. For the same molecule, in assay [8], the IC50 was greater than 100 µM.

Consider `O=C(CCCCC(=O)NCCCNCCCCNCc1ccccc1-c1ccccc1)NO`, for which the Fold change in [1] was 3.34; in assay [2] it was 2.01; in [3], 89.01; in assay [7], 17.4. The molecule also registered an inhibition in assay [4] of 71.3%. In addition, in assay [8], the 50% inhibitory concentration (IC50) was greater than 100 µM.

On to `CC(C)c1ccc(CNCCCCNCCCNC(=O)CCCCC(=O)NO)cc1`, for which the Fold change in assay [1] is given as 3.76; in [2], 3.01; in assay [3] it was 75.7; in assay [7], 14.22. For the same molecule, the inhibition in assay [4] was determined as 15.9%. For the same molecule, the 50% inhibitory concentration (IC50) in [8] was greater than 100 µM.

On to `CC(C)(C)c1ccc(CNCCCCNCCCNC(=O)CCCC(=O)NCc2ccc(C(=O)Nc3ccccc3N)cc2)cc1`, for which the values for the inhibition in assay [9] and in [4] were 37.4% and 28%, respectively. In addition, the half-inhibitory concentration (IC50) in assay [8] is greater than 100 µM. Also, the Ki in assay [12] stood at 7.7 µM.

`CN(C)c1ccc(CNCCCCNCCCNC(=O)CCCCCCC(=O)NO)cc1`: the Fold change is given as 0 in assay [1], 0.46 in assay [2], 6.76 in assay [3] and 1.36 in [7]. The molecule further showed an inhibition in [4] of 46.7%. For the same molecule, in assay [8], the 50% inhibitory concentration (IC50) was greater than 100 µM.

Take `CC(C)(C)c1ccc(CNCCCCNCCCNC(=O)CCCCCC(=O)NO)cc1`: the Fold change in assay [1] is 21.49; in assay [2], 2.33; in assay [3], 253.25; in assay [7], 20.84. Moreover, the inhibition in assay [10] stood at 99.1%; in assay [11], 99.7%. Also, the IC50 in assay [8] was greater than 100 µM.

Turning to `O=C(CCCCCCC(=O)NCCCNCCCCNCc1ccccc1-c1ccccc1)NO`, the Fold change in assay [1] worked out at 5.19; in [2], 1.64; in assay [3] it was 36.3; in assay [7], 7.82. For the same molecule, in [4], the inhibition stood at 38.6%. For the same molecule, the IC50 in assay [8] was greater than 100 µM.

With `O=C(CCCCCCC(=O)NCCCNCCCCNCCSc1ccccc1)NO`, the Fold change in [1] is listed as 0; in assay [2], 1.98; in assay [3] it was 101.36; in [7], 11.68. The same molecule showed an inhibition in assay [4] of 16.5%. Moreover, the half-maximal inhibitory concentration (IC50) in assay [8] is greater than 100 µM.

`O=C(CCCCCCCC(=O)NCCCNCCCCNCCC(c1ccccc1)c1ccccc1)NO` registered an inhibition in [4] of 54.6%. In addition, in assay [8], the IC50 is greater than 100 µM.

For the molecule `CC(C)(C)c1ccc(CNCCCCNCCCNC(=O)CCCCCCCC(=O)NO)cc1`, the Fold change in [1] was determined as 0; in [2] it was 0.61; in assay [3] it was 11.99; in assay [7] it was 3.25. Besides, the inhibition in assay [4] was determined as 88.7%. In addition, the half-inhibitory concentration (IC50) in assay [8] was greater than 100 µM.

Regarding `CN(C)c1ccc(CN(CCCNCCCCNCc2ccc(C(C)(C)C)cc2)C(=O)CCCCC(=O)NO)cc1`, in [4], the inhibition stood at 2%.

Regarding `O=C(CCCCCCCCC(=O)NCCCNCCCCNCCC(c1ccccc1)c1ccccc1)NO`, the Fold change was found to be 0 in [1], 0.41 in assay [2], 1.97 in assay [3] and 0.95 in assay [7]. In assay [4], this molecule came in with an inhibition of 73.9%. Besides, the IC50 in [8] is greater than 100 µM.

In the case of `CC(C)c1ccc(CNCCCCNCCCNC(=O)CCCCCCC(=O)NO)cc1`, the Fold change was determined as 0 in assay [1], 0.86 in assay [2], 11.98 in assay [3] and 4.74 in assay [7]. Besides, in [4], the inhibition amounted to 41.4%. The concentration for half-maximal inhibition (IC50) in [8] is greater than 100 µM.

Regarding `O=C(CCCCC(=O)NCCCNCCCCNCCSc1ccccc1)NO`, the Fold change came out at 2.38 in assay [1], 2.56 in [2], 72.9 in [3] and 12.06 in assay [7]. For the same molecule, the inhibition in assay [4] came out at 6.7%. For the same molecule, the half-inhibitory concentration (IC50) in [8] is greater than 100 µM.

Usually inhibition stands for how much of the control response was suppressed. What is called IC50 is the concentration that inhibits the measured activity by half. One may read the Ki as a dissociation constant, usually derived from enzyme kinetics or from competition with a known ligand. Read a high Ki as weaker binding.
